Assay results published in PubChem BioAssay AID624467 (The Scripps Research Institute Molecular Screening Center, 2012).
In all, about 360,000 compounds went through this assay and about 3,600 (1%) were called active.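 The calls were made as follows: active = activation above the mean activation of all test compounds in the run plus 3 SD (cut at about 38% in these data); inactive = the rest.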 This excerpt belongs to a sample that is enriched for actives.

These compounds were tested against Trace amine-associated receptor 1 (Homo sapiens) (UniProt Q96RJ0) (assay: activators of TAAR1 calcium mobilization – Fluo-8 calcium fluorescence, CHO RD-HGA16 cells, primary screen (AID 624467)). Details: CHO RD-HGA16 TAAR1, Fluo-8 calcium fluorescence; at 3 µM; active compounds read high.
In short: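 System: CHO-derived RD-HGA16 cells with stable Gα16 and human TAAR1 / Times: 17-24 h plating, Fluo-8 75 min 37 °C, 30 min RT / Technique: calcium-sensitive Fluo-8 signal, excitation 470-495, emission 515-575 nm / Measure: % activation relative to PEA EC100 response / Benchmarks: DMSO and PEA EC100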

Sequence of Trace amine-associated receptor 1 (Homo sapiens) (Q96RJ0 whole entry, looked up): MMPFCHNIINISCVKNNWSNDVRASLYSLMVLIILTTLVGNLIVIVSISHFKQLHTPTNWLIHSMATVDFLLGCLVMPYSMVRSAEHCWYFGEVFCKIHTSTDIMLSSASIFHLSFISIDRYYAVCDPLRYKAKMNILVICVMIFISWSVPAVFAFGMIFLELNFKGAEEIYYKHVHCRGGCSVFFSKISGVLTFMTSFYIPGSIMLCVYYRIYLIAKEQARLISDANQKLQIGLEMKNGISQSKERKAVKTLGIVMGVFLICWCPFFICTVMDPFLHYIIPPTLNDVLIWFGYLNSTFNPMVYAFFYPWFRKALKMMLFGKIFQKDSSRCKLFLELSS

Row | Structure (SMILES) | activation
1 | CNC(=S)N/N=C1\C2CN3CCN(C2)CC1(c1ccccc1)C3 | 2.42% (inactive)
2 | NCC(O)c1ccc(O)cc1 (stereo not given) | 80.5% (active)
3 | COc1ccc(Br)cc1CNCCc1cccc(Cl)c1 | 49.1% (active)
4 | CC(=NCc1ccc2c(c1)OCO2)c1c(O)[nH]c(=O)[nH]c1=O | 4.1% (inactive)
5 | CCN1CC2C3CCC(C)(O3)C2C1 (stereo not given) | 1.68% (inactive)
6 | CC(C)CN1Cc2cc(N3CCCCC3)ccc2-n2nncc2C1 | -1.61% (inactive)
7 | COc1ccc(CNCCc2c[nH]c3ccccc23)cc1OC | 1.21% (inactive)
8 | CCCCC(=O)N/N=C/c1c(O)n(CCC2=CCCCC2)c(=O)[nH]c1=O | 3.56% (inactive)
9 | CCCCC(=O)N/N=C/c1c(O)n(CC)c(=S)n(CC)c1=O | 115% (active)
10 | Cc1ccc2c(c1)=C/C(=C\c1c(O)[nH]c(=O)[nH]c1=O)C(=O)N=2 | 0.28% (inactive)
11 | COc1ccc(CNCCc2ccc3c(c2)OCO3)c(OC)c1OC | 2.45% (inactive)
12 | COc1cc(C(=O)N2Cc3ccc(Br)cc3-n3nncc3C2)cc(OC)c1OC | 1.8% (inactive)
13 | CC(=O)Nc1ccc(C(=O)C(Cc2ccccc2)N(C)C)cc1 (stereo not given) | 5.99% (inactive)
14 | CS(=O)(=O)N1CCC2CCNC2C1 (stereo not given) | 2.13% (inactive)
15 | c1ccc(CCNC2CCCCCC2)cc1 | 87.1% (active)
16 | CCC(=NCCc1ccccc1)c1c(O)n(C2CCCCC2)c(=O)[nH]c1=O | 82.8% (active)
17 | Clc1ccc2nc3c(c(-c4ccccc4)c2c1)CNCC3 | 55% (active)
18 | COc1ccc(NC(=O)N2CCC3(CC2)OCCO3)c(OC)c1 | 4.78% (inactive)
19 | O=C(CN1CCCC1=O)NCCc1ccccc1 | 38.6% (active)
20 | CCN(CC)C(=O)c1ccc(NC(=O)c2cc(-n3cnnc3)ccc2Cl)cc1 | 8.2% (inactive)

Row | Structure (SMILES) | activation
21 | CCCCCCN=C(CC)c1c(O)n(CCCC)c(=O)[nH]c1=O | 18.9% (inactive)
22 | COc1ccc(-n2nnnc2C(c2cccc3ccccc23)N2CCC(n3c(=O)[nH]c4ccccc43)CC2)cc1 (stereo not given) | 3.04% (inactive)
23 | CCN(CC)C(=O)[C@@H]1C=C2c3cccc4[nH]c(Br)c(c34)C[C@H]2N(C)C1 | 0.25% (inactive)
24 | CCOC(=O)C1SC2(C(F)(F)C(F)F)CC1(O)c1c(c(OC)c3occc3c1OC)O2 (stereo not given) | 2.66% (inactive)
25 | O=C1NC(=O)N(Cc2ccco2)C(=O)/C1=C\c1ccc(-c2ccc(F)cc2)o1 | 51.8% (active)
26 | S=C(NCCc1ccccc1)N1Cc2cc(N3CCOCC3)ccc2-n2nncc2C1 | 25.3% (inactive)
27 | O=C1CC(=O)N(Cc2ccccc2)C(=O)N1CCCCCCN1C(=O)CC(=O)N(Cc2ccccc2)C1=O | 1.5% (inactive)
28 | COc1ccc(-c2nn(CCC#N)cc2C(=O)O)cc1 | 0.78% (inactive)
29 | Cc1cc(N2CCNC[C@@H]2C)ccc1N1CC[C@H](O)C1 | 0.68% (inactive)
30 | CC(=O)c1c(O)n(C2CCCCCC2)c(=O)[nH]c1=O | 2.62% (inactive)
31 | CCOP(=O)(OCC)C(NC(=O)NC)C(N)=O (stereo not given) | 1.74% (inactive)
32 | CC(Cc1ccccc1)NCCC(c1ccccc1)c1ccccc1 (stereo not given) | 44.2% (active)
33 | C[N+]12CN3CN(CN(C3)C1)C2 | 4.95% (inactive)
34 | O=c1c2ccccc2nc(/C=C/c2ccco2)n1-c1ccccc1O | 0.46% (inactive)
35 | C[C@]12CCC3C(CC[C@H]4[C@H](O)[C@H](O)CC[C@]34C)C1CCC2=O (stereo not given in full) | 4.54% (inactive)
36 | CC(Cc1ccccc1)NC=O (stereo not given) | 68.4% (active)
37 | CCC(=O)OC(Cc1ccccc1)(c1ccccc1)C(C)CN(C)C (stereo not given) | 1.23% (inactive)
38 | Clc1ccc([C@@H]2CC3CCC2N3)cn1 (stereo not given in full) | 0.89% (inactive)
39 | CC12CN3CC(C)(CN(C1)C3c1cccs1)C2 (stereo not given) | 8.25% (inactive)
40 | CCOc1cccc(=NC2CCCCC2)c2c(C)[nH]c(C)c12 | 2.88% (inactive)

Row | Structure (SMILES) | activation
41 | O=c1[nH]c2ccccc2n1C1CCN(C(c2ccnc3ccccc23)c2nnnn2Cc2ccccc2)CC1 (stereo not given) | 40.5% (active)
42 | CC(CC(C#N)(c1ccccc1)c1ccccc1)N1CCCCC1 (stereo not given) | 1.72% (inactive)
43 | c1ccc(C(CN2CCCCC2)c2ccccc2)cc1 | 5.89% (inactive)
44 | COc1ccc2c(c1)[C@@]13CCCCC1[C@@H](C2)NCC3 (stereo not given in full) | 4.44% (inactive)
45 | CCC(C)NC1(c2ccccc2)CCCCC1 (stereo not given) | 3.45% (inactive)
46 | Brc1ccc2c(c1)CNCc1cnnn1-2 | 2.44% (inactive)
47 | O=S(=O)(c1ccccc1)N1CCC2CCNC2C1 (stereo not given) | 2.18% (inactive)
48 | O=c1[nH]c2ccccc2n1C1CCN(C(c2ccccc2)c2nnnn2Cc2ccccc2)CC1 (stereo not given) | 10.1% (inactive)
49 | COc1cc(OC)cc(C(=O)NCCN2CCC3(CC2)C(=O)NCN3c2ccccc2)c1 | 0.43% (inactive)
50 | COc1cccc(OC)c1C(=O)NC(=S)N1C[C@H]2C[C@H](C1)c1cccc(=O)n1C2 | 4.06% (inactive)
51 | COC(=O)COc1cc(C)cc2oc(=O)c3c(c12)CCCC3 | 15.7% (inactive)
52 | Cc1cccc(N2C(=O)NC(=O)/C(=C\c3cnn(-c4ccccc4)c3)C2=O)c1 | 44.9% (active)
53 | CC(=NC1CCN(Cc2ccccc2)CC1)c1c(O)n(C)c(=O)n(C)c1=O | -0.62% (inactive)
54 | c1ccc2sc(N3CCNCC3)nc2c1 | 10.3% (inactive)
55 | c1cc2c(cc1CCNC1CCCCCC1)OCO2 | 4.36% (inactive)
56 | Cc1ccc(CN2CCCC(C(=O)c3ccc4c(c3)OCO4)C2)cc1C (stereo not given) | 5.3% (inactive)
57 | OC(CNC1CCCCC1)c1ccccc1 (stereo not given) | 0.51% (inactive)
58 | Cn1c(O)c(C=NCCCC(=O)O)c(=O)n(C)c1=O | 1.16% (inactive)
59 | O=C(N/N=C/c1c(O)n(C2CC2)c(=S)[nH]c1=O)c1ccccc1Cl | -1.25% (inactive)
60 | O=c1[nH]c(=O)n(CCc2ccccc2)c(O)c1/C=N/N1CCOCC1 | 7.45% (inactive)
